Data as given in paper PMC3781598 (Pharmaceutical research, 2013).

Tests used:
Assay type in all cases: in vitro ADME
[1] = Metabolic stability in knockout mouse lung microsomes
How it was run: (§1)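 Microsomes from B6 Cyp2a(4/5)bgs-null (CYP2A/CYP2B knockout) or side-by-side wild-type mouse lung and liver, at 0.1 mg protein/ml. Buffer was 50 mM potassium phosphate pH 7.4, 3 mM MgCl2, 1 mM EDTA. […] Parent loss by LC/MS/MS. Single-exponential kel converted to T1/2; CLint = kel × volume/mg protein.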

[2] = Metabolic stability in wild type mouse lung microsomes; settings: pH 7.4
How it was run: as §1

[3] = Metabolic stability in knockout mouse liver microsomes
How it was run: as §1

[4] = B6 Cyp2a(4/5)bgs-Null, mouse, lung microsomes from knockout mice, pH 7.4
[5] = B6 Cyp2a(4/5)bgs-Null, mouse, liver microsomes from knockout mice, pH 7.4

increase in metabolic stability, transgenic vs wild type lung microsomes ([1]; 0.1 mg/ml protein): 5 fold | half-life at 1 μM [1, 4]: 669 min | microsomal CLint at 1 μM [1, 4]: 10.4 µL/min/mg | half-life at 1 μM [2]: 124 min | microsomal CLint at 1 μM [2]: 55.7 µL/min/mg | increase in metabolic stability, transgenic vs wild type liver microsomes ([3]; 0.1 mg/ml protein): 1.7 fold | half-life at 1 μM [3, 5]: 127 min | microsomal CLint at 1 μM [3, 5]: 54.8 µL/min/mg
Structure (SMILES): Fc1cccc(Cl)c1CN1CCOCC1 [Compound 7, 4-(2-chloro-6-fluorobenzyl)morpholine]
